In ChEMBL document CHEMBL3286203, “Reactive oxygen species (ROS) inducible DNA cross-linking agents and their effect on cancer cells and normal lymphocytes” (J Med Chem, 2014):
Activity calls are given as the source filed them. No cut-off for these calls is given here.

Columns and labels:
SK-OV-3 = experiment: Cytotoxicity against human SKOV3 cells after 48 hrs by SRB assay; type: functional; details: SK-OV-3, 48 h
In short: (§1)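 GI50 from the NCI Developmental Therapeutics Program in vitro human tumor cell screen. Cell lines were maintained in RPMI 1640 with 5% fetal bovine serum and 2 mM L-glutamine. They were seeded at 5000–40 000 cells/well, depending on each line's doubling time, then exposed to drug for 48 h at 37 °C, 5% CO2.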

[1] = Cytotoxicity against human UACC257 cells after 48 hrs by SRB assay; type: functional; details: UACC-257, 48 h
In short: (§2)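 GI50 from the NCI-60 DTP human tumour line screen. Lines grown in RPMI 1640 with 5% fetal bovine serum and 2 mM L-glutamine, plated at 5000–40 000 cells/well according to doubling time. Incubated 48 h at 37 °C, 5% CO2.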

[2] = Induction of [32P]-labeled 49-mer oligonucleotide duplex DNA 12 interstrand cross-linking (unknown origin) at purine nucleotide site using compound radiolabeled at 3' of 12a in phosphate buffer at pH 7 at 90 degC after 30 mins by PAGE
SF-268 = experiment: Cytotoxicity against human SF268 cells after 48 hrs by SRB assay; type: functional; details: SF-268, 48 h; in short: as §1
786-0 = experiment: Cytotoxicity against human 786-0 cells after 48 hrs by SRB assay; type: functional; details: 786-0, 48 h
In short: (§3)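 GI50 was determined in the NCI Developmental Therapeutics Program in vitro 60-line cancer screen. Tumour lines were maintained in RPMI 1640 containing 5% FBS and 2 mM L-glutamine. Cells were inoculated at 5000–40 000 cells/well according to each line's doubling time before drug exposure.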

SNB-75 = experiment: Cytotoxicity against human SNB75 cells after 48 hrs by SRB assay; type: functional; details: SNB-75, 48 h; in short: as §2
[3] = Induction of [32P]-labeled 49-mer oligonucleotide duplex DNA 12 with GNC sequence at terminus (unknown origin) interstrand cross-linking at 1 mM after 16 hrs by PAGE in presence of OCL-
HCT-116 = experiment: Cytotoxicity against human HCT116 cells after 48 hrs by SRB assay; type: functional; details: HCT-116, 48 h; in short: as §3
SK-MEL-5 = experiment: Cytotoxicity against human SK-MEL-5 cells after 48 hrs by SRB assay; type: functional; details: SK-MEL-5, 48 h; in short: as §1
T47D = experiment: Cytotoxicity against human T47D cells after 48 hrs by SRB assay; type: functional; in short: as §2
LOX IMVI = experiment: Cytotoxicity against human LOXIMVI cells after 48 hrs by SRB assay; type: functional; in short: as §3
SF-539 = experiment: Cytotoxicity against human SF539 cells after 48 hrs by SRB assay; type: functional; details: SF-539, 48 h; in short: as §1
SW-620 = experiment: Cytotoxicity against human SW620 cells after 48 hrs by SRB assay; type: functional; details: SW-620, 48 h; in short: as §2
COLO 205 = experiment: Cytotoxicity against human COLO205 cells after 48 hrs by SRB assay; type: functional; details: COLO 205, 48 h; in short: as §3
NCI-H23 = experiment: Cytotoxicity against human NCI-H23 cells after 48 hrs by SRB assay; type: functional; details: NCI-H23, 48 h; in short: as §1
TK-10 = experiment: Cytotoxicity against human TK10 cells after 48 hrs by SRB assay; type: functional; details: TK-10, 48 h; in short: as §2
HOP-62 = experiment: Cytotoxicity against human HOP62 cells after 48 hrs by SRB assay; type: functional; details: HOP-62, 48 h; in short: as §3
MDA-MB-231 = experiment: Cytotoxicity against human MDA-MB-231 cells after 48 hrs by SRB assay; type: functional; details: MDA-MB-231, 48 h; in short: as §1
[4] = Induction of [32P]-labeled 49-mer oligonucleotide duplex DNA 12 with GNC sequence at terminus (unknown origin) interstrand cross-linking at 1 mM after 16 hrs by PAGE in presence of O2-
ACHN = experiment: Cytotoxicity against human ACHN cells after 48 hrs by SRB assay; type: functional; in short: as §3
[5] = Cytotoxicity against human OVCAR5 cells after 48 hrs by SRB assay; type: functional; details: OVCAR-5, 48 h; in short: as §1
HL-60(TB) = experiment: Cytotoxicity against human HL-60(TB) cells after 48 hrs by SRB assay; type: functional; details: HL-60, 48 h; in short: as §3
HCC 2998 = experiment: Cytotoxicity against human HCC2998 cells after 48 hrs by SRB assay; type: functional; details: HCC 2998, 48 h; in short: as §3
[6] = Induction of [32P]-labeled 49-mer oligonucleotide duplex DNA 12 with GNC sequence at terminus (unknown origin) interstrand cross-linking at 1 mM after 16 hrs by PAGE in presence of TBHP
A549 = experiment: Cytotoxicity against human A549 cells after 48 hrs by SRB assay; type: functional; details: A549, 48 h; in short: as §3
[7] = Induction of [32P]-labeled 49-mer oligonucleotide duplex DNA 12' with GNC sequence in middle (unknown origin) interstrand cross-linking at 1 mM after 12 hrs by PAGE in presence of H2O2
[8] = Induction of apoptosis in human CLL cells at 10 uM after 24 hrs by Annexin/propidium iodide staining-based assay (reference value: 95%); type: functional
[9] = Induction of apoptosis in human lymphocytes at 10 uM after 24 to 48 hrs by Annexin/propidium iodide staining-based assay; type: cell-based; details: lymphocyte
CLL [10] = experiment: Induction of apoptosis in human CLL cells at 10 uM by Annexin/propidium iodide staining-based assay; type: functional, cell-based; details: TDE = time-dependent effect
CLL [11] = experiment: Induction of ROS generation in human CLL cells at 10 uM after 24 hrs by DCDFA assay in presence of NAC; type: functional, cell-based
In short: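 Primary CLL cells given compound (10 μM) with or without N-acetyl cysteine ([…]) for 24 h. Global ROS measured by DCFDA staining and flow histograms; n = 8 patient samples.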

[12] = Induction of apoptosis in human CLL cells at 10 uM after 48 hrs by Annexin/propidium iodide staining-based assay (reference value: 91%); type: functional
[13] = (§4) Induction of apoptosis in human CLL cells after 24 hrs by Annexin/propidium iodide staining-based assay; type: functional, cell-based
In short: (§5)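 Primary CLL lymphocytes, Ficoll-Hypaque isolated from patient peripheral blood. Held fresh in RPMI 1640 with 10% autologous plasma. Dose–response over 24 h (n = 3). Apoptosis by annexin V–FITC/PI double staining and flow cytometry; IC50 derived from the dose–response.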

CLL [14] = experiment: as §4; type: functional, cell-based; in short: as §5
[15] = 1-Octanol-PBS partition coefficient, log P of the compound; type: physicochemical
[16] = Drug level in deuterated phosphate buffer treated with 40 mM N,N-Bis(2-chloroethyl)-4-(4,4,5,5-tetramethyl-1,3,2-dioxaborolan-2-yl)aniline after 24 hrs by 1H-NMR analysis; type: physicochemical
In short: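 1H NMR of the boronate mustard (40 mM) held 24 h in deuterated potassium phosphate buffer (4.0 mM) with no H2O2. Solvent was 1.0 M deuterated potassium phosphate buffer/DMSO-d6/D2O = 2:450:48.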

SMILES | GI50 (SK-OV-3) [µM] | GI50 [1] [µM] | Activity [2] | GI50 (SF-268) [µM] | GI50 (786-0) [µM] | GI50 (SNB-75) [µM] | GI50 (HCT-116) [µM] | GI50 (SK-MEL-5) [µM] | GI50 (T47D) [µM] | GI50 (LOX IMVI) [µM] | GI50 (SF-539) [µM] | GI50 (SW-620) [µM] | GI50 (COLO 205) [µM] | GI50 (NCI-H23) [µM] | GI50 (TK-10) [µM] | GI50 (HOP-62) [µM] | GI50 (MDA-MB-231) [µM] | GI50 (ACHN) [µM] | GI50 [5] [µM] | GI50 (HL-60(TB)) [µM] | further results
CC1(C)OB(c2ccc(N(CCCl)CCOS(C)(=O)=O)cc2)OC1(C)C | 8.96 | 13 | Active | 5.39 | 6.55 | 5.85 | 11.1 | 12.8 | 8.49 | 4.72 | 4.83 | 11.9 | 11 | 4.7 | 18 | 8.85 | 22.1 | 3.03 | 22.9 | 3.88 | Activity [3]: 0.9%; Activity [4]: 5%; GI50 (HCC 2998): 14.6 µM; Activity [6]: 1%; GI50 (A549): 4.98 µM
CC1(C)OB(c2ccc(N(CCBr)CCBr)cc2)OC1(C)C | – | – | Active | – | – | – | – | – | – | – | – | – | – | – | – | – | – | – | – | – | Activity [7]: 35%
CC1(C)OB(c2ccc(N(CCBr)CCOS(C)(=O)=O)cc2)OC1(C)C | – | – | Active | – | – | – | – | – | – | – | – | – | – | – | – | – | – | – | – | – | –
CC1(C)OB(c2ccc(N(CCCl)CCBr)cc2)OC1(C)C | 9.25 | 13.4 | Active | 4.9 | 8.95 | 10.7 | 13.9 | 13.7 | 12 | 6.6 | 6.37 | 13.9 | 11.4 | 5.38 | 22.6 | 10.9 | 22.8 | 3.4 | 25.9 | 5.11 | Activity [8]: 90%; Activity [9]: Toxic; Activity (CLL [10]): tde; Activity (CLL [11]): inactive; Activity [12]: 81%; GI50 (HCC 2998): 24 µM; GI50 (A549): 4.88 µM; IC50 [13]: 10.8 µM; Activity (CLL [14]): Dose-dependent effect
CC1(C)OB(c2ccc(N(CCCl)CCCl)cc2)OC1(C)C | 8.03 | 11.6 | Active | 4.61 | 5.35 | 7.98 | 11.6 | 14.5 | 10.7 | 5.17 | 5.7 | 11.3 | 11.6 | 4.57 | 16.7 | 10.9 | 16.5 | 3.64 | 21.6 | 4.66 | Activity [8]: 93%; logP [15]: 2.8; Activity [9]: Toxic; Activity [3]: 0.9%; Activity [7]: 27%; Activity (CLL [10]): tde; Activity [4]: 5%; Activity [12]: 83%; GI50 (HCC 2998): 14.9 µM; Drug metabolism [16]: metabolite_detected; Activity [6]: 1%; GI50 (A549): 2.69 µM; IC50 [13]: 9.26 µM; Activity (CLL [14]): Dose-dependent effect
